The target in data set [1] is T1, Multidrug resistance-associated protein 1 (Homo sapiens, UniProt P33527). In words: Competitive inhibition of ABCC1-mediated calcein-AM transport in human H69AR cells at 0.316 to 1.78 uM by Lineweaver-Burk plot analysis. The data set is classed as cell-based. The gist of the method: (§1)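 Kinetic study of calcein AM transport by Lineweaver-Burk analysis. ABCC1 was studied in H69AR cells with calcein AM at 0.25, 0.3, 0.45, 0.6 and 0.8 µM and inhibitor at 0.316, 0.562, 1.00 and 1.78 µM plus a zero control. ABCB1 was studied in A2780/ADR cells with calcein AM at 0.2–0.8 µM and inhibitor at 0.056, 0.100, 0.178 and 0.316 µM plus a zero control.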
T1 sequence (P33527 whole entry): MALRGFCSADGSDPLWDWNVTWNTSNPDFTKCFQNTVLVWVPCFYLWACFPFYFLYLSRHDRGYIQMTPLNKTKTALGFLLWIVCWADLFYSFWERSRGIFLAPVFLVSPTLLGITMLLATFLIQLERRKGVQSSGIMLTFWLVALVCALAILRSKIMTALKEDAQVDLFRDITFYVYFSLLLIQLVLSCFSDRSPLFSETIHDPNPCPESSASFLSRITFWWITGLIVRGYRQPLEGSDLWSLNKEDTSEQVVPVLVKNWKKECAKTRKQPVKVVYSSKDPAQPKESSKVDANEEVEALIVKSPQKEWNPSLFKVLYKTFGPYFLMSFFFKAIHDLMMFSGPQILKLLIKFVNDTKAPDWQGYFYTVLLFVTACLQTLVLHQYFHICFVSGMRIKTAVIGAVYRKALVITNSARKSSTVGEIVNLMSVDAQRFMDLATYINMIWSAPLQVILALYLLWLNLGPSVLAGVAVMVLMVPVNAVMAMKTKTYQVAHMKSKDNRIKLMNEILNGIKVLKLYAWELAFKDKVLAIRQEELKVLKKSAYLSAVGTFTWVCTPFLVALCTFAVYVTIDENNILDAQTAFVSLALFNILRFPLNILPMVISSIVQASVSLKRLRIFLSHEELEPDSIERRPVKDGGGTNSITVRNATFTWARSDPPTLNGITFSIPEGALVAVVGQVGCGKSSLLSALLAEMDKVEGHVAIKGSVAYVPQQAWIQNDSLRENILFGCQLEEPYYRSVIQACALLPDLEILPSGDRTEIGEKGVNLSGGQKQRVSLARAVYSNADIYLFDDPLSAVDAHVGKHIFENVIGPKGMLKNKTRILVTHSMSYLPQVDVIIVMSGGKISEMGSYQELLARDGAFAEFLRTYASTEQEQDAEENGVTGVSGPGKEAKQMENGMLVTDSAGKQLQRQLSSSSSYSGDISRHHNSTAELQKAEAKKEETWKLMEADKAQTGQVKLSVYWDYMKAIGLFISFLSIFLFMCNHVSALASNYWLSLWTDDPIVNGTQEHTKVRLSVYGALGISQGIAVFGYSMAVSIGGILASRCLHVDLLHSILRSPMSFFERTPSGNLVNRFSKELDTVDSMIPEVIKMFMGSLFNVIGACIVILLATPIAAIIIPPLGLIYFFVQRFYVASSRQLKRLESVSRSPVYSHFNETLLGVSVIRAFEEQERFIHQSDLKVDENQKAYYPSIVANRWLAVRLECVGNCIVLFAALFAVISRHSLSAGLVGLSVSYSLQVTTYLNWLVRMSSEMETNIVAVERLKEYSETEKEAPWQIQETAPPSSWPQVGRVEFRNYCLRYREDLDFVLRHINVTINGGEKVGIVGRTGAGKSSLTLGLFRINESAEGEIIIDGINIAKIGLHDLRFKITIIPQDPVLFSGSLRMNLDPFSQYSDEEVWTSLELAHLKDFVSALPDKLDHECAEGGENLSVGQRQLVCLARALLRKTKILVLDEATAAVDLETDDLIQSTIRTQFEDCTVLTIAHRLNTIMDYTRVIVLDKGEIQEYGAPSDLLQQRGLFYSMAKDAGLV

The target in data set [2] is T2, ATP-dependent translocase ABCB1 (Homo sapiens, UniProt P08183). Put plainly: Reversal of ABCB1-mediated multidrug resistance in human A2780/ADR cells assessed as resistance factor by measuring [GI50(resistant cell line without or with compound)/ GI50(sensitive cell line)] at 5 uM incubated for 72 hrs by MTT assay (reference value: 49). The data set is classed as cell-based. The method in brief:
(§2)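 MDR reversal assay with daunorubicin at 10 nM–10 µM, alone or with test compound at 0.5, 1, 5 or 10 µM. Resistant cells were ABCB1-overexpressing A2780/ADR or MDCK II MDR1, with sensitive A2780 or MDCK II cells as comparators. Resistance factor = resistant GI50 / sensitive GI50. EC50 was derived from resistance factors versus modulator concentration. Values are from ≥3 experiments in duplicate ± SEM.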

Data set [3] concerns the target ABCC1 (MRP1) (Homo sapiens, UniProt P33527). In words: Inhibition of ABCC1 in human H69AR cells at 10 uM preincubated for 30 mins followed by calcein-AM addition measured at 60 secs time interval by fluorescence assay relative to control. In kind it is cell-based. To be noted: probe calcein-AM. The method in brief:
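Calcein AM accumulation assay in H69AR small-cell lung cancer cells, which express only ABCC1. Inhibited efflux lets calcein AM build up intracellularly, where esterases cleave it to fluorescent calcein. The screen used 10 µM, scaled to a standard ABCC1 inhibitor at 10 µM as 100%. Hits reaching ≥20% inhibition (+SEM) went on to IC50 curves, constrained to that 100% maximum. Values are means of ≥3 independent experiments in duplicate ± SEM.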

Data set [4] concerns the target T1, Multidrug resistance-associated protein 1. Put plainly: Reversal of ABCC1 (unknown origin)-mediated multidrug resistance in MDCK2 cells co-expressing MRP1 (unknown origin) assessed as resistance factor by measuring [GI50(resistant cell line without or with compound)/ GI50(sensitive cell line)] at 1 uM incubated for 72 hrs by MTT assay (reference value: 7). The data set is classed as cell-based.

Data set [5] in a line: Growth inhibition of human MCF7/MX cells incubated for 72 hrs by MTT assay. The method in brief: (§3)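 MTT-based cytotoxicity assay giving GI50 of the compound alone in each listed parental, selected or transfected cell line.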
Data set [6] has as its target T3, Broad substrate specificity ATP-binding cassette transporter ABCG2 (Homo sapiens, UniProt Q9UNQ0).
T3 sequence (Q9UNQ0 whole entry): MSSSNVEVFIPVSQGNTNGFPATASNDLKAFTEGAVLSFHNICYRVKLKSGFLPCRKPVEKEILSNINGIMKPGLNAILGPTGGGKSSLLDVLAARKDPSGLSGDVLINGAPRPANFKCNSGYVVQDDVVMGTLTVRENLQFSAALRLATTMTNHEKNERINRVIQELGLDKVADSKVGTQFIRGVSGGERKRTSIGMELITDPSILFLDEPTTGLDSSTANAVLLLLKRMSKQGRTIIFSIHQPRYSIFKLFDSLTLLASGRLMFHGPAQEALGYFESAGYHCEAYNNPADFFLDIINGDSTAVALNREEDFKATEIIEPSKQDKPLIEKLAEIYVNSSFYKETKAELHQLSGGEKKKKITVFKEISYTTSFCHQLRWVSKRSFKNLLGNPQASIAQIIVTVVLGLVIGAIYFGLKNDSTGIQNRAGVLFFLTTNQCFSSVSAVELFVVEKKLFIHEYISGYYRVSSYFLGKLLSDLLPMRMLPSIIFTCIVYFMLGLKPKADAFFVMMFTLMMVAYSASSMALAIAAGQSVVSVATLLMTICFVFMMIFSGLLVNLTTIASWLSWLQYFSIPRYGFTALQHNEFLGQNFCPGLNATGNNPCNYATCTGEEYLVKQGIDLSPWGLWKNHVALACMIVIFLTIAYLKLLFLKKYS
Put plainly: Reversal of ABCG2-mediated multidrug resistance in human MCF-7/MX cells assessed as resistance factor by measuring [GI50(resistant cell line without or with compound)/ GI50(sensitive cell line)] at 5 uM incubated for 72 hrs by MTT assay (reference value: 789). The data set is classed as cell-based.

The target in data set [7] is T2, ATP-dependent translocase ABCB1. Put plainly: Reversal of ABCB1-mediated multidrug resistance in human A2780/ADR cells assessed as resistance factor by measuring [GI50(resistant cell line without or with compound)/ GI50(sensitive cell line)] at 0.5 uM incubated for 72 hrs by MTT assay (reference value: 49). The data set is classed as cell-based. The gist of the method:
as §2

For data set [8] the target is unchanged. In words: Reversal of ABCB1 (unknown origin)-mediated multidrug resistance in MDCK2 cells co-expressing MDR1 (unknown origin) assessed as resistance factor by measuring [GI50(resistant cell line without or with compound)/ GI50(sensitive cell line)] at 5 uM incubated for 72 hrs by MTT assay (reference value: 17). In kind it is cell-based. The method in brief: as §2

Data set [9] has the same target. In words: Competitive inhibition of ABCB1-mediated calcein-AM transport in human A2780/ADR cells at 0.056 to 0.316 uM by Lineweaver-Burk plot analysis. In kind it is cell-based. The method in brief: as §1
Data set [10] deals with ABCB1 (P-gp). In words: Therapeutic index, ratio of GI50 for human A2780/ADR cells to IC50 for ABCB1 in human A2780/ADR cells. In kind it is toxicity, cell-based. To be noted: read-out: TI. The method in brief:
(§4)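 Therapeutic ratio = GI50 from the MTT cytotoxicity assay / IC50 from the inhibition assay in the same cell line. The cell lines were H69AR (calcein AM, ABCC1), A2780/ADR (calcein AM, ABCB1) and MDCK II BCRP (pheophorbide A, ABCG2).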

Data set [11] deals with T1, Multidrug resistance-associated protein 1. In words: Reversal of ABCC1-mediated multidrug resistance in human H69AR cells assessed as resistance factor by measuring [GI50(resistant cell line without or with compound)/ GI50(sensitive cell line)] at 5 uM incubated for 72 hrs by MTT assay (reference value: 8.2). In kind it is cell-based.
For data set [12] the target is unchanged. In words: Reversal of ABCC1 (unknown origin)-mediated multidrug resistance in MDCK2 cells co-expressing MRP1 (unknown origin) assessed as resistance factor by measuring [GI50(resistant cell line without or with compound)/ GI50(sensitive cell line)] at 10 uM incubated for 72 hrs by MTT assay (reference value: 7). The data set is classed as cell-based.
In data set [13] the test system is ABCC1 (MRP1). Put plainly: Therapeutic index, ratio of GI50 for human H69AR cells to IC50 for ABCC1 in human H69AR cells. To be noted: read-out: TI. In kind it is toxicity, cell-based. The method in brief: as §4
Data set [14] in a line: Growth inhibition of human H69AR cells incubated for 72 hrs by MTT assay. The method in brief: as §3

T2 sequence (P08183 whole entry): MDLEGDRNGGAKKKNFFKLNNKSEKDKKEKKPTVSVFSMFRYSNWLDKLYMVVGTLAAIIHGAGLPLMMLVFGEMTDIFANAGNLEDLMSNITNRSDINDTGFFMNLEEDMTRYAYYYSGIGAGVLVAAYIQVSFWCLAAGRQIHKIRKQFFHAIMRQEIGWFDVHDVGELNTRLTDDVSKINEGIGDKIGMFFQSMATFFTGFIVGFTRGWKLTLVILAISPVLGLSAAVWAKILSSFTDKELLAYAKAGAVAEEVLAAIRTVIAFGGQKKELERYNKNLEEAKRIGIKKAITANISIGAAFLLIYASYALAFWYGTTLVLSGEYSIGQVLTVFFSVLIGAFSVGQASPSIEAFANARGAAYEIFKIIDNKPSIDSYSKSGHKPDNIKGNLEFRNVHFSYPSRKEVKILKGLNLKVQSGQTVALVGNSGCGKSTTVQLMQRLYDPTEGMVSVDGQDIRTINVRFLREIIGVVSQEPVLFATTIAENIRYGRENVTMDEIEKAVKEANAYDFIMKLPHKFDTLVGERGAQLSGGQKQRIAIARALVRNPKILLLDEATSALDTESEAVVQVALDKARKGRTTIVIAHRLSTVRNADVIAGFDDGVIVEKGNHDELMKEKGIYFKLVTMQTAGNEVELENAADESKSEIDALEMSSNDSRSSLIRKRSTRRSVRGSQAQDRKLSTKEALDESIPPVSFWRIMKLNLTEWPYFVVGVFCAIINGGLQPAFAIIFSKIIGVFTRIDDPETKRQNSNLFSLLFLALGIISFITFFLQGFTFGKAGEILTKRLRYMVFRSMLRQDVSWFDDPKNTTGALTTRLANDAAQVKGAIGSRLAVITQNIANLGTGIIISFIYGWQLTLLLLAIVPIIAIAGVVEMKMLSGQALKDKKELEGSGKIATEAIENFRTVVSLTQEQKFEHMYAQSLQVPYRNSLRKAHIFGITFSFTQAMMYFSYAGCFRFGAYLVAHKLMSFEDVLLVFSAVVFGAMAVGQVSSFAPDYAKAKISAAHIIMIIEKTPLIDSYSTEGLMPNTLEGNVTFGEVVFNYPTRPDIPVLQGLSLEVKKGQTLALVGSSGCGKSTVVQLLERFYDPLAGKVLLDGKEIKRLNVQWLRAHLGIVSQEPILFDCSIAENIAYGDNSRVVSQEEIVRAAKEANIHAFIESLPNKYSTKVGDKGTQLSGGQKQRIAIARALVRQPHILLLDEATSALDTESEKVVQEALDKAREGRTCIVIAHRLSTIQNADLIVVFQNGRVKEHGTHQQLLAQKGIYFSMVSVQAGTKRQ
ABCC1 (MRP1) (Homo sapiens, UniProt P33527), sequence (P33527 whole entry): as the sequence (P33527 whole entry) above

On to `CC1CCc2c(sc3nc(-c4cccnc4)nc(N4CCN(C(C(N)=O)c5ccccc5)CC4)c23)C1` (centres undefined), for which the “inhibition (INH)” value in data set [1] and in [9] was “Active” throughout. Moreover, the RatioGI50 in data set [2] stood at 6.3; in [4], 3.4; in data set [6] it was 179; in data set [7], 32; in data set [8], 0.9; in data set [11], 3.8. The RatioGI50 in data set [12] was found to be 1.4. Further, in [3], the inhibition at 1 min, 10 µM is not below 20%. For the same compound, the GI50 at 72 h came to 47 µM in [5] and 56.9 µM in [14]. Besides, the selectivity ratio in [10] is 14.9; in [13] it was 11.3.

These data come from ChEMBL document CHEMBL4350954, “Identification of Thienopyrimidine Scaffold as an Inhibitor of the ABC Transport Protein ABCC1 (MRP1) and Related Transporters Using a Combined Virtual Screening Approach” (J Med Chem, 2019).
